According to article PMC3558928 (Chemistry & biology, 2013):

Columns and labels:
human cells = experiment: Cell cycle checkpoint responses in cells; format: cell-based; conditions: 50µM, 24 hours; data not shown
[1] = biological target: WRN^long (full length WRN) (Homo sapiens, UniProt Q14191); experiment: Gel-based DNA unwinding assay, full length WRN; format: biochemical
PSNF5 cells [2] = experiment: Clonogenic survival, sensitization to aphidicolin, PSNF5; format: cell-based, human; conditions: ML216 24 hours before aphidicolin, p<0.01
Summary of the method: (§1)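 Isogenic SV40-transformed Bloom syndrome fibroblasts (GM08505 background): PSNF5 stably expresses Flag-tagged BLM, PSNG13 carries empty vector. Cells were exposed to test compound for 24 hr, then aphidicolin was added at graded concentrations for a further 24 hr. Cells were washed and grown in drug-free medium for up to 12 days to form colonies. Survival curves come from three independent experiments (mean, SD).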

PSNF5 cells [3] = experiment: WST-1 proliferation assay, PSNF5; format: cell-based, human; conditions: PSNF5 (BLM+); 24–72 hours
WRN^short (WRN^500–946) = WRN^short (WRN^500–946) (Homo sapiens, UniProt Q14191); experiment: Gel-based DNA unwinding assay, truncated WRN; format: biochemical
RecQ1 = biological target: T1, RecQ1 (Homo sapiens, UniProt P46063); experiment: Gel-based DNA unwinding assay, RECQ1; format: biochemical
T1 sequence (P46063 1-649): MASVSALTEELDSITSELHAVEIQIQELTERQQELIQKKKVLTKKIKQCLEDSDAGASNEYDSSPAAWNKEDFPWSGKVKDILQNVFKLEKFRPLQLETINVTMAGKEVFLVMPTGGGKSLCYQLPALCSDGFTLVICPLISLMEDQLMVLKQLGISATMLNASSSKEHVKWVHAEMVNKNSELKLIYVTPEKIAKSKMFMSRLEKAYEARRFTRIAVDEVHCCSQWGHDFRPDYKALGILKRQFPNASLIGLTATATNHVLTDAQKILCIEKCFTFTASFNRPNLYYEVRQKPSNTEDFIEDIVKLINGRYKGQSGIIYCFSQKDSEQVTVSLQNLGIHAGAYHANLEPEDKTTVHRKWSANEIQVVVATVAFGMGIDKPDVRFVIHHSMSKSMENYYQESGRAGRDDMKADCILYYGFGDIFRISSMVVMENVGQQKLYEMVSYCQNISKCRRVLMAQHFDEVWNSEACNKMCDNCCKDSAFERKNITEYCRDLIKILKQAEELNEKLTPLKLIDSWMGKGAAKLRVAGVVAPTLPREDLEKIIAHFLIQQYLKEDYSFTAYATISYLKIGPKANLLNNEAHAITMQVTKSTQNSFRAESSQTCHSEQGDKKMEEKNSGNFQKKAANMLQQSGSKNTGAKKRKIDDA

WRN^+ and WRN^− cells [4] = experiment: Aphidicolin sensitization of WRN+ and WRN− fibroblasts; format: cell-based, human
PSNG13 cells [5] = experiment: Clonogenic survival, sensitization to aphidicolin, PSNG13; format: cell-based, human
Summary of the method: as §1

BLM [6] = biological target: T2, BLM (Homo sapiens, UniProt P54132); experiment: BLM disruption of D-loop, Holliday junction and G-quadruplex substrates; format: biochemical
BLM [7] = biological target: T2, BLM; experiment: Fluorescence polarization assay of BLM binding to TAMRA-labeled oligonucleotide; conditions: dilution series; no nucleotide, ADP or ATP
PSNG13 cells [8] = experiment: WST-1 proliferation assay, PSNG13; format: cell-based, human; conditions: PSNG13 (BLM−); 24–72 hours
WRN^+ and WRN^− cells [9] = experiment: Proliferation of WRN+ and WRN− fibroblasts; format: cell-based, human
PSNF5 cells [10] = experiment: γ-H2AX focus formation after mitomycin C, PSNF5; format: cell-based, human; conditions: ML216 and MMC versus MMC alone, p<0.05
RecQ5 = RecQ5 (Homo sapiens, UniProt O94762); experiment: Gel-based DNA unwinding assay, RECQ5; format: biochemical
PSNF5 cells [11] = experiment: Sister chromatid exchange; format: cell-based, human
PSNG13 cells [12] = experiment: γ-H2AX focus formation after mitomycin C, PSNG13; format: cell-based, human; conditions: with or without MMC, p>0.05
BLM^full-length = BLM^full-length (Homo sapiens, UniProt P54132); experiment: Gel-based DNA unwinding assay, forked duplex, full-length BLM; format: biochemical
PSNG13 cells [13] = experiment: Sister chromatid exchange; format: cell-based, human
Summary of the method: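 Stable transfectants of SV40-transformed Bloom syndrome fibroblast line GM08505 were used: PSNF5 (Flag-BLM) and PSNG13 (empty vector). Cells were left untreated or exposed to test compound, with exposures in the 24–72 hr range. Sister chromatid exchanges were scored as frequency per chromosome and number per chromosome.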

BLM [14] = biological target: T2, BLM; experiment: ssDNA-dependent ATPase activity of BLM; format: biochemical
BLM [15] = biological target: T2, BLM; experiment: Electrophoretic mobility shift assay; format: binding; conditions: ssDNA or forked duplex; increasing concentrations
E. coli UvrD helicase = E. coli UvrD helicase (Escherichia coli, UniProt P03018); experiment: Gel-based DNA unwinding assay, UvrD; format: biochemical
BLM^636–1298 = BLM^636–1298 (Homo sapiens, UniProt P54132); experiment: Fluorescence-quenching qHTS assay of BLM DNA unwinding; format: biochemical
Summary of the method: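 Quenched-fluorescence unwinding screen used bacterially expressed truncated BLM (residues 636–1298). The forked duplex substrate carries tetramethylrhodamine at the 3' end of one strand and Black Hole Quencher-2 at the 5' end of the complement. ATP-dependent unwinding raises fluorescence. Inhibition is the signal loss relative to DMSO-only controls, run as dose-response (qHTS).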

BLM [16] = biological target: T2, BLM; experiment: Traditional helicase assay, radiolabeled forked duplex, PAGE; format: biochemical
Summary of the method: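 Substrate was gel-purified and dialysed, and its concentration was set by scintillation counting. Reactions held at most 1% DMSO. Unwinding to ssDNA was resolved by PAGE and expressed as percent unwinding against untreated (0%) and heat-denatured (100%) controls. IC50 came from nonlinear regression.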

T2 sequence (P54132 whole entry): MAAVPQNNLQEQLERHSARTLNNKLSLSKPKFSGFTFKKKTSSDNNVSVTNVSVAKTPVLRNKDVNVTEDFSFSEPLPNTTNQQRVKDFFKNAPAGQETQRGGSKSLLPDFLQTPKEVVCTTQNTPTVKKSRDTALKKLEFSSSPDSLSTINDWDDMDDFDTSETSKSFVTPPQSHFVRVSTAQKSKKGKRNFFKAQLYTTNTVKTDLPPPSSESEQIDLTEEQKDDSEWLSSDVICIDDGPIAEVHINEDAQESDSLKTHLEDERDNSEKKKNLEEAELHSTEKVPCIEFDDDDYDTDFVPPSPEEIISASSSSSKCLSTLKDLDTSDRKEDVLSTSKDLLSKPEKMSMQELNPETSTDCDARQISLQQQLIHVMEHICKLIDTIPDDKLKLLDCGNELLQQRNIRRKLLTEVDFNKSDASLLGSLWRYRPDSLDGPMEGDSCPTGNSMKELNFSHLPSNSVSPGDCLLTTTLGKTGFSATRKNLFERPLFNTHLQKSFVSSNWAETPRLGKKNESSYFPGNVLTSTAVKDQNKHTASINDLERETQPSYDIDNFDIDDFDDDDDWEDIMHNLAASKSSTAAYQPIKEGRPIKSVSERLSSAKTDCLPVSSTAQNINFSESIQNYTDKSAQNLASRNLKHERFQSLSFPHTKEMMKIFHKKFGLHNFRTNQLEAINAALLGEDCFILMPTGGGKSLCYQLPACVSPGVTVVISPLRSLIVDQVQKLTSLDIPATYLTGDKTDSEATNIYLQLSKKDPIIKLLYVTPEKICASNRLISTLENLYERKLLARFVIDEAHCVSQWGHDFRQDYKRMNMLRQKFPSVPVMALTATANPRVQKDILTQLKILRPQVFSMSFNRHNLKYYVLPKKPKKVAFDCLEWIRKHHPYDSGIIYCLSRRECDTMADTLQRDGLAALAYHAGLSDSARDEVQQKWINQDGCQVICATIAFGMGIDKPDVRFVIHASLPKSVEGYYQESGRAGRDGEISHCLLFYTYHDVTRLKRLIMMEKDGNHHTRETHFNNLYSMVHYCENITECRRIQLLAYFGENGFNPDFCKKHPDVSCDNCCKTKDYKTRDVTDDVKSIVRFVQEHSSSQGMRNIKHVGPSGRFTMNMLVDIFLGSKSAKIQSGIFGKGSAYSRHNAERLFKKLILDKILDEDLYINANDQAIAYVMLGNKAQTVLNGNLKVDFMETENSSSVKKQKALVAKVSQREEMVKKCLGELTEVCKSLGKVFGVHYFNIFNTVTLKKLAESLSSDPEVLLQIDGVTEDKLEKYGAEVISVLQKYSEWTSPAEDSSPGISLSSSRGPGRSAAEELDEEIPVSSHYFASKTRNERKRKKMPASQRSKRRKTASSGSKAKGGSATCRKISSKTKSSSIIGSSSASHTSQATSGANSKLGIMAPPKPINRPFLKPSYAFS
E. coli UvrD helicase, sequence (P03018 whole entry): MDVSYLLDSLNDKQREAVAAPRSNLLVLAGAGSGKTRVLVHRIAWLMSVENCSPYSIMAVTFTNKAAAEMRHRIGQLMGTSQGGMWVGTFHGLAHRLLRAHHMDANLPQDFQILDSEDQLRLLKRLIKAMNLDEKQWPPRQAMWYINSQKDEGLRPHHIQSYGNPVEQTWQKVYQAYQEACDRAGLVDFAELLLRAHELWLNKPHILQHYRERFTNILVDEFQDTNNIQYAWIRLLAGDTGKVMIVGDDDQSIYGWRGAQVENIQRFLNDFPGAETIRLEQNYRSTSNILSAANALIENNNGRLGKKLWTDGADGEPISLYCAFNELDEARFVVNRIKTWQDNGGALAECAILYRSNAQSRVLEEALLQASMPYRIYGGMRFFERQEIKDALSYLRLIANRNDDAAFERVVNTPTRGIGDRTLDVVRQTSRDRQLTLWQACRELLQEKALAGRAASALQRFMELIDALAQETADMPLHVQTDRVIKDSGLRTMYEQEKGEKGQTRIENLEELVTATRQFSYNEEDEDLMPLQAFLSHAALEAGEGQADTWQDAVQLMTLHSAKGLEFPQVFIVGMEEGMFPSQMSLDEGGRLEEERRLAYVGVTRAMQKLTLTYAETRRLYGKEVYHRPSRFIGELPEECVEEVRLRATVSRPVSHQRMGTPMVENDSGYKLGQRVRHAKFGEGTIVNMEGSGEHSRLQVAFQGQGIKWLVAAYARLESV
RecQ5, sequence (O94762 whole entry): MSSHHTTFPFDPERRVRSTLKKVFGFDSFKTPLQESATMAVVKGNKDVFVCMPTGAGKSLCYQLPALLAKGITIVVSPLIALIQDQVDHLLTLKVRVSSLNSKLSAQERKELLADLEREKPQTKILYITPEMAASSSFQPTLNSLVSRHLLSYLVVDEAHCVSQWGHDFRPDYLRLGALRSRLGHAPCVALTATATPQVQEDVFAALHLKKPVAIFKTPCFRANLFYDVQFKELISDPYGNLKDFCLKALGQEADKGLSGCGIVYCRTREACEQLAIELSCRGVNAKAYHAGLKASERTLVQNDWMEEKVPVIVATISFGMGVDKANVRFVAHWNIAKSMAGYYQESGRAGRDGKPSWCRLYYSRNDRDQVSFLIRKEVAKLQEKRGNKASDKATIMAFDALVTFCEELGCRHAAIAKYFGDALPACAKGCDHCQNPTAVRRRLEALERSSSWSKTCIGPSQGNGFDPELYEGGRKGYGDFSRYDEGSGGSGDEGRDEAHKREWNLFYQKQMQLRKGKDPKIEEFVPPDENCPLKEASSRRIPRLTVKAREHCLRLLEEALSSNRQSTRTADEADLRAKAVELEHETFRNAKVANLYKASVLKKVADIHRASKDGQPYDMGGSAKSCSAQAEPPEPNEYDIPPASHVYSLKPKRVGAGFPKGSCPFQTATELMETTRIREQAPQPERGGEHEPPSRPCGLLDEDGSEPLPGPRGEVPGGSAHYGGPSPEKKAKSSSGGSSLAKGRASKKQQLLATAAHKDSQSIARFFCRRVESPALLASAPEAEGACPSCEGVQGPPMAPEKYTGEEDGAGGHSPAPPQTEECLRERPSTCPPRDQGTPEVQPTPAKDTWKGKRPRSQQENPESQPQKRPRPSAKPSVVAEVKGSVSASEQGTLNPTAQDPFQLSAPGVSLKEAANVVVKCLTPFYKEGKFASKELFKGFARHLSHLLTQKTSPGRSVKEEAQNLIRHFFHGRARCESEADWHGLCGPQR
WRN^short (WRN^500–946), sequence (Q14191 500-946): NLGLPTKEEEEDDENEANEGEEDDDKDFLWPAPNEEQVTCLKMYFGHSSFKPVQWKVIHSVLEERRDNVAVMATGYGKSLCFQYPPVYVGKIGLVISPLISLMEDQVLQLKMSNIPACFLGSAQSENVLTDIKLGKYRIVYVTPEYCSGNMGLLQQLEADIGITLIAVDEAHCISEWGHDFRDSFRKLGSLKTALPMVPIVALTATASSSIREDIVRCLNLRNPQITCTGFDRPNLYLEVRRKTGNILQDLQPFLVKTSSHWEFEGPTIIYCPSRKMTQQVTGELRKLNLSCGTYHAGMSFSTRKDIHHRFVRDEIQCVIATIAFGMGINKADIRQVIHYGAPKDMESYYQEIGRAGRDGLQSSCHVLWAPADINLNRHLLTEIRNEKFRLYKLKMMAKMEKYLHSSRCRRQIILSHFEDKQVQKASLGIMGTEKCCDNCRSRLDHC
WRN^long (full length WRN), sequence (Q14191 whole entry): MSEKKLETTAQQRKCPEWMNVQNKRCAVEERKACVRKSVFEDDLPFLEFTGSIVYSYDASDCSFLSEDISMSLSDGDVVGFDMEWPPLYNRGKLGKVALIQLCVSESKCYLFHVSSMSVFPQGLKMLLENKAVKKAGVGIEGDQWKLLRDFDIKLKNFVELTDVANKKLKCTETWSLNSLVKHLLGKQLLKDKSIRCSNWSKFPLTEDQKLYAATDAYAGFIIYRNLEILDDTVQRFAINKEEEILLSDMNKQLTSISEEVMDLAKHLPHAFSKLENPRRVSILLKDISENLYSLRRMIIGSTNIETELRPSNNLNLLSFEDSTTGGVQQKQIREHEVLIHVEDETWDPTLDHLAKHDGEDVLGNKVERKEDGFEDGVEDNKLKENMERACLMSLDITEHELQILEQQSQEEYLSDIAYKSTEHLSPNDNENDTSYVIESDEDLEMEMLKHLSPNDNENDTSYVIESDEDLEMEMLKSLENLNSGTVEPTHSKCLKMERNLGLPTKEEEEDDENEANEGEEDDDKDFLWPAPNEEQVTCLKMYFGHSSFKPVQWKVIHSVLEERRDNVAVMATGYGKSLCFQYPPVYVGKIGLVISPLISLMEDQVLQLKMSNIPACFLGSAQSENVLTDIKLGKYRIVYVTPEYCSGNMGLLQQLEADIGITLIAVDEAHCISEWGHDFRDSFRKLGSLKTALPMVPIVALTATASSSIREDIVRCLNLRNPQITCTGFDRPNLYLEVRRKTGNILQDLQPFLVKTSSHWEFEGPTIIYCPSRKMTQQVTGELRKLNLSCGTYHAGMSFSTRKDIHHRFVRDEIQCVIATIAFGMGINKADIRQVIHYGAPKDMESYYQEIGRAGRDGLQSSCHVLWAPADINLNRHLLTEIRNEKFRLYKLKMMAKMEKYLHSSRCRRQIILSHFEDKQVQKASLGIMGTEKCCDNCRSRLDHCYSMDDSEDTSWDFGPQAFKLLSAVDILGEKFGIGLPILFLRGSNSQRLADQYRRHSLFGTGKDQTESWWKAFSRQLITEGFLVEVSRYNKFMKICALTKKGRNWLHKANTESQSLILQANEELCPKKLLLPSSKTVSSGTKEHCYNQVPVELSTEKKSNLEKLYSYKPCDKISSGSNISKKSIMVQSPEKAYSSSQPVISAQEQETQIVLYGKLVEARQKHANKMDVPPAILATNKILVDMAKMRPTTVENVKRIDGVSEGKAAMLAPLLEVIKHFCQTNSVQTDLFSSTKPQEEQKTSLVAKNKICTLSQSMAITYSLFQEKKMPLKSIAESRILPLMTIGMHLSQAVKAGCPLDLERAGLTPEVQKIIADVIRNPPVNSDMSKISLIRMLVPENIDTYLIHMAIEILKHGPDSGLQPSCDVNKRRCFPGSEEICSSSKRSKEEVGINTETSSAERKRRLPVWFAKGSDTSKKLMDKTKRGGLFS
BLM^full-length, sequence (P54132 whole entry): as the sequence (P54132 whole entry) above

O=C(Nc1ccc(F)c(C(F)(F)F)c1)Nc1nnc(-c2ccncc2)s1 [ML216]
cell cycle arrest in G1/S or G2/M (human cells): did not cause cell cycle arrest | phosphorylation of ATM or ATR targets, including CHK1 and CHK2 (human cells): did not appear to cause phosphorylation | sensitivity of full length WRN versus WRN^500–946 (based on IC50 values) [1]: 2.5 fold | sensitivity to aphidicolin (PSNF5 cells [2]): increased the sensitivity | effect on cell proliferation (PSNF5 cells [3]): inhibitor of the proliferation of PSNF5 cells | IC50 (WRN^short (WRN^500–946)): 12.6 µM | IC50 (RecQ1): > 50 µM | inhibition of helicase activity (RecQ1; at 50 µM): only very modest inhibition | sensitization to aphidicolin, WRN^+ versus WRN^− cells (WRN^+ and WRN^− cells [4]): similarly sensitized both cell types | sensitivity to aphidicolin (PSNG13 cells [5]): no sensitizing effect | inhibition of BLM's G-quadruplex disrupting activity (BLM [6]): only very modest inhibition | inhibition of disruption of the D-loop substrate (BLM [6]; 50 µM): only at high concentrations | inhibition of disruption of the Holliday junction substrate (BLM [6]; 50 µM): only at high concentrations | effect on DNA binding by BLM (fluorescence polarization) (BLM [7]): inhibits the ability of BLM to bind DNA | effect on cell proliferation (PSNG13 cells [8]): not of PSNG13 cells | inhibition of proliferation, WRN^+ versus WRN^− cells (WRN^+ and WRN^− cells [9]): equally well | γ-H2AX focus formation (PSNF5 cells [10]): statistically significant reduction | IC50 (RecQ5): > 50 µM | inhibition of helicase activity (RecQ5; at 50 µM): only very modest inhibition | frequency of sister chromatid exchanges (SCEs) (PSNF5 cells [11]): statistically significant increase | frequency of SCEs, short exposure (PSNF5 cells [11]; present only during the last 8 hours): statistically significant increase in the frequency of SCEs | γ-H2AX focus formation (PSNG13 cells [12]): no significant effect | sensitivity of BLM versus WRN (based on IC50 values) (BLM^full-length): 1.7 fold | frequency of sister chromatid exchanges (SCEs) (PSNG13 cells [13]): not in PSNG13 cells | mode of inhibition of ATPase activity with respect to ATP (BLM [14]): non-competitive | effect on DNA binding by BLM (EMSA) (BLM [15]): displacement of either ssDNA or forked duplex DNA from a complex with BLM | IC50 (E. coli UvrD helicase): > 50 µM | inhibition of helicase activity (E. coli UvrD helicase; at 50 µM): only very modest inhibition

O=C(Nc1ccc(Cl)c(Cl)c1)Nc1nnc(-c2ccncc2)s1 [MLS000559245]
activity in fluorescence-based screening assay (BLM^636–1298): showed activity | activity in radioactivity-based helicase assay (BLM [16]): showed activity
